High-throughput results (PubChem BioAssay)
VIM-2 inh: blocks Pseudomonas aeruginosa VIM-2 metallo-beta-lactamase; purified VIM-2, nitrocefin hydrolysis, epi-absorbance fluorescence; inhibition, % at 5.6 µM; actives 0.89% (n = 290,000); AID 1527;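 active means inhibition above the mean of all tested compounds plus 3 SD, cutoff set per screening run, cut at about 7.5% in these data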;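 further: red hydrolysis product quenches plate fluorescence so inhibitors raise well fluorescence; 0% = enzyme with DMSO and 100% = DMSO without enzyme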
SUMO HTRF inh: blocks human SUMOylation mediated by UBC9; P63279; HTRF SUMOylation assay, SAE1/SAE2 + UBC9, in vitro; inhibition, % at 35 µM; actives 0.36% (n = 290,000); AID 2006; in the data active means inhibition above about 50%, passing the limit was not always enough; inconclusive means no clear call, values can overlap the other calls
Target sequence (P63279 whole entry, looked up): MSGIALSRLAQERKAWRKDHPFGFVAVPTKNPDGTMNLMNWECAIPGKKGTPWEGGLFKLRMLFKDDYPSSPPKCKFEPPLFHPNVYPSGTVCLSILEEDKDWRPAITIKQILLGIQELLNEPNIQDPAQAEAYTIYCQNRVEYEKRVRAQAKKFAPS
Mot1-301 SUMO: blocks SUMOylation pathway, rescuing yeast Mot1-301 growth. actives 1% (n = 320,000). growth rescue, % at 18.8 µM. S. cerevisiae Mot1-301 growth rescue, ATP luminescence, 38.5C; percent above DMSO median, 100 means doubled. AID 2716;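 active means every valid replicate shows activation above 250% relative to neutral control wells; inactive means the rest, any valid replicate at or below 250%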;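 further: OY570 slx delta 5 strain wells were the positive control but not used for scaling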
FID counter: displaces DNA intercalator in HCV helicase counter-screen; DNA fluorescent intercalator displacement, fluorescence; inhibition, % at 7.9 µM; actives 0.17% (n = 290,000); AID 1845; in the data active means inhibition above about 37%;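 further: 0% = vehicle and 100% = reference compound; higher means more ethidium bromide displaced from hairpin DNA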
NALP1 inh: NALP1 inhibition; S. cerevisiae NALP1/ASC/caspase-1 growth, X-gal OD620, 72 h; inhibition, % at 10 µM; actives 0.61% (n = 280,000); AID 2071; in the data active means inhibition mostly above about 24%, no sharp cut-off; inactive means mostly below about 32%
IMP-1 inhibitor: blocks Pseudomonas aeruginosa IMP-1 metallo-beta-lactamase; purified IMP-1, nitrocefin hydrolysis, epi-absorbance fluorescence; inhibition, % at 5.6 µM; actives 0.45% (n = 290,000); AID 1556;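 active means inhibition above the mean plus 3 SD of all compounds in the same screening run, cut at about 4.5% in these data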;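 further: 0% = IMP-1 with DMSO and 100% = DMSO wells lacking enzyme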
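Assay system: purified IMP-1; Quantity: IMP-1 0.2 nM before substrate addition; Medium: HEPES buffer pH 7.1 with ZnSO4 and Brij 35; Incubation: 15 min enzyme–compound preincubation, then 25 min nitrocefin reaction, 25 °C; Signal: fluorescence quenching readout, ex 480/em 530 nm; Controls: DMSO with and without IMP-1; Repeats: singlicate testing.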
Active calls of the source: *; ? = inconclusive; nt = not tested or not shown; + = active, no number. In the library only some 2.9% were active in any assay of this set; here they are far more common.

SMILES	VIM-2 inh	SUMO HTRF inh	Mot1-301 SUMO	FID counter	NALP1 inh	IMP-1 inhibitor
COc1ccc(-c2oc3c(OC)c(OC)c(OC)c(O)c3c(=O)c2OC)cc1OC	0	7	+	-16	-9	-1
O=C(Nc1cc(-c2ccccc2)[nH]n1)c1ccc(Cl)cc1	-3	16	20	-4	14	-4
CC(C)OCCCNc1ncc2c(n1)CC(c1ccccc1)CC2=O (stereo not drawn)	-5	-14	18	-28	20	-3
COc1ccc(C)cc1NC(=O)C1COc2ccccc2O1 (stereo not drawn)	-2	-14	12	-16	3	-2
O=C1c2cccc3c([N+](=O)[O-])ccc(c23)C(=O)N1O	8.8*	-14	-33	2	10	2
Cc1cc(C)[n+](-c2ccc(F)cc2)c2[nH]c(=O)[nH]c(=O)c12	-1	18	-9	-4	20	-3
Cc1ccc(CNC(=O)CCS(=O)(=O)c2ccc(Br)cc2)cc1	-2	-15	nt	-9	4	-2
Cc1ccc(Cl)cc1NC(=O)C[n+]1ccc(Cc2ccc([N+](=O)[O-])cc2)cc1	-2	2	-7	40*	-1	-2
COc1ccc(-c2oc3cc(OC)c(O)c(OC)c3c(=O)c2OC)cc1O	12*	3	11	-17	-6	-2
CCOC(=O)CC(NC(C)=O)c1ccc([N+](=O)[O-])cc1 (stereo not drawn)	-2	-8	-4	3	28	-4
CNc1nc(OC)nc(N(C#N)CN2C(=O)c3ccccc3S2(=O)=O)n1	6	20	31	1	12	9.4*
CCOc1ccc(-c2cc(C(=O)NCCCN3CCN(CC)CC3)c3ccccc3n2)cc1	3	46	-2	33	31*	-2
COc1ccc(/C=C2\Sc3ccc(C(=O)NCc4cccnc4)cc3N(C)C2=O)cc1OC	11*	22	-5	-35	2	-3
CC1Cc2ccccc2N1C(=O)CN1CCC(C(N)=O)CC1 (stereo not drawn)	2	7	14	4	-12	0
COc1ccc(Nc2cc(C)nc3ccc(OC)cc23)cc1	11*	8	-11	22	27	-1
O=C(C[n+]1ccc(Cc2ccccc2)cc1)Nc1ccc([N+](=O)[O-])cc1Cl	0	23	-12	17	-4	-3
COc1ccc(OC)c(C(C(=O)NC2CCCCC2)N(Cc2ccco2)C(=O)c2ccccn2)c1 (stereo not drawn)	-3	-2	4	-40	0	-4
CCOc1ccc(-c2cc(C(=O)NCCCn3ccnc3)c3ccccc3n2)cc1	-3	35	21	7	-1	-4
CC(=O)NC(CC(=O)OCc1ccc([N+](=O)[O-])cc1)c1ccccc1 (stereo not drawn)	-2	3	497*	-11	11	-2
COc1ccc(NC2CCCCC2NS(=O)(=O)c2ccc(C)cc2)cc1 (stereo not drawn)	1	13	10	-16	21	-3
Cc1oc2c(c1C(=O)NCc1cccnc1)C(=O)c1ccccc1C2=O	9.2*	34	-37	-3	11	-1
O=C(c1ccco1)N1CCN(c2ncnc3c2oc2ccccc23)CC1	10.0*	2	-1	-24	43	-3
COc1ccc(CNC(=O)COC(=O)CCN2C(=O)C3CC=CCC3C2=O)cc1OC (stereo not drawn)	nt	nt	40	nt	nt	nt
Fc1cc(F)c(C2SCCN2C(=S)Nc2cccc(C(F)(F)F)c2)c(F)c1 (stereo not drawn)	-2	-6	-12	-3	37*	-3
COc1ccc(C(=O)OCCCOC(=O)c2ccc(OC)cc2OC)c(OC)c1	-1	2	-11	-54	10	-1
SMILES	VIM-2 inh	SUMO HTRF inh	Mot1-301 SUMO	FID counter	NALP1 inh	IMP-1 inhibitor
CCC[C@H](CN[C@@H](CNC)[C@H](C)CC)NCCc1cc(C(F)(F)F)cc(C(F)(F)F)c1	1	13	-32	39*	22	-1
O=C1c2cccc3c([N+](=O)[O-])ccc(c23)C(=O)N1c1ccccn1	4	23	75	8	5	0
CSc1ccc(-c2nc(CN(C)C3CCOC3)c(C)o2)cc1 (stereo not drawn)	-1	13	18	-2	6	-1
CN1CCOc2cc(S(=O)(=O)Nc3ccc(F)cc3)ccc21	-4	14	-2	-6	26*	-2
c1cnc(N2CCN(c3ncnc4c3oc3ccccc34)CC2)nc1	nt	-1	nt	nt	9	nt
Cc1cccc2cccnc12	nt	nt	6	nt	nt	nt
